This passage reports activation, outcome and potentiation results from PubChem BioAssay.

The source made the active and inactive calls.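 Rule for the calls, unless noted: active = potentiation averaged over duplicate wells exceeding buffer-only control mean by more than 3 SD; inactive = the rest.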

Potassium voltage-gated channel subfamily KQT member 1 (Homo sapiens), sequence (P51787 whole entry, looked up): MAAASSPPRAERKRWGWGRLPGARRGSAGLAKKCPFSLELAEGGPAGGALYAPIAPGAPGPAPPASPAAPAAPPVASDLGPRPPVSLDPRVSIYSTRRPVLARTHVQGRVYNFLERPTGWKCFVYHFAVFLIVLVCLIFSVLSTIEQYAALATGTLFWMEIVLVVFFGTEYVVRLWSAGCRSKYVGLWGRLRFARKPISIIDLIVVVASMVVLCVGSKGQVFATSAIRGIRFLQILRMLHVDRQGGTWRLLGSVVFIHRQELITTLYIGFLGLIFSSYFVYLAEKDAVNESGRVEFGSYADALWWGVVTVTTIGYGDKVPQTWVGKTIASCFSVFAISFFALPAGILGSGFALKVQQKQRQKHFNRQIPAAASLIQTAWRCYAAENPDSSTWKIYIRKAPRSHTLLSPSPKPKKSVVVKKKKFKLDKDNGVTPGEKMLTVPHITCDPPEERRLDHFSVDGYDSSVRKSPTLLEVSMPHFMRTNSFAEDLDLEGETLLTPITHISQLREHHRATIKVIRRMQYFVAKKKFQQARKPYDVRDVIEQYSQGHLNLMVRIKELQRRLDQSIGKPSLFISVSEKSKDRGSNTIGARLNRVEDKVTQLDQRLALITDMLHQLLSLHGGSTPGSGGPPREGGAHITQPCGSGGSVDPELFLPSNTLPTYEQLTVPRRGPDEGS
Potassium voltage-gated channel subfamily KQT member 2 (Rattus norvegicus), sequence (O88943 whole entry, looked up): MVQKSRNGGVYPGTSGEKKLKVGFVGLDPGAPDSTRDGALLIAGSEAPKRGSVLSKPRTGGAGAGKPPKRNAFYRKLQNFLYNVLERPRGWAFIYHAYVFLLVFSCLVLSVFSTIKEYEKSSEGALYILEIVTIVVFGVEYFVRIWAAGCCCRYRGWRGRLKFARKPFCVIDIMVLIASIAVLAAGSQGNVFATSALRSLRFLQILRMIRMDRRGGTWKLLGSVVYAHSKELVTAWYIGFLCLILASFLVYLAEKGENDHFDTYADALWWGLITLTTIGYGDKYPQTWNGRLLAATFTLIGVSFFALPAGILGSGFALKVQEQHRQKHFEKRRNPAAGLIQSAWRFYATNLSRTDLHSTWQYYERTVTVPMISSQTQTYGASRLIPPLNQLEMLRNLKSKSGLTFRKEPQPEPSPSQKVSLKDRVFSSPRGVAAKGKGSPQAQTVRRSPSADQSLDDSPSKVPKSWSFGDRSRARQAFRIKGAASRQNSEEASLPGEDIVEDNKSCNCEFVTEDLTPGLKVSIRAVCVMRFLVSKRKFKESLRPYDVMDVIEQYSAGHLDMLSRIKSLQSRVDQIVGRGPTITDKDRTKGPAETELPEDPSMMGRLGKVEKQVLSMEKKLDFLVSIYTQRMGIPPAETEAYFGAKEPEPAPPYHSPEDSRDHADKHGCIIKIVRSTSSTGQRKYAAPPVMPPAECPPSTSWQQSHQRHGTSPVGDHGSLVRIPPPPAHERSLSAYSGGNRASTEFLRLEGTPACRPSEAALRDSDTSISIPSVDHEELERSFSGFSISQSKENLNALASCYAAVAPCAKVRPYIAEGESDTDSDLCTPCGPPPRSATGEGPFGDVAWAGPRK

Test system in one experiment: not listed separately
As to the kind of experiment: nonspecific flux increase, KCNQ1-free cells – parental CHO cells, counter-screen for KCNQ1 potentiator project (AID 493006;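 active = duplicate-averaged activation above buffer control mean plus 5 SD of those controls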). As to conditions: parental CHO-K1 cells, FluxOR thallium flux, at 10 µM; hits give high values. The procedure, abridged:
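Assay system: Untransfected host CHO-K1 cells with FluxOR thallium dye | Probe or stimulus: Potassium/thallium depolarization pulse | Schedule: Overnight 37 °C plating, 90 min RT dye, 20 min compound | Detection: Kinetic thallium-flux fluorescence | Read-out: Max-minus-min fluorescence over baseline, percent of buffer-to-R-L3 span | Benchmarks: Low control buffer, high control R-L3 activator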
With `O=C(O)CCSc1ncnc2sc(-c3ccccc3)cc12`, the activation was 180% (active).

Turning to `CC(C)c1ccc(C(=O)NC2=NCCS2)cc1`, the result was inactive.

With `Cc1cccc(C(=O)NC(=S)N(C)C2CCCCC2)c1`, the activation is 268% (active).

Consider `COc1ccc(NC(=O)CC2C(=O)NCCN2C(=O)Nc2ccc(C(F)(F)F)cc2)cc1` (stereo not given), for which the result was inactive.

Regarding `O=C(CSc1nc2ccccc2s1)c1cc2ccccc2o1`, the outcome was inactive.

The next experiment concerns the target Potassium voltage-gated channel subfamily KQT member 1 (Homo sapiens) (UniProt P51787). The experiment is described as follows: enhancement of KCNQ1 channel thallium flux – FluxOR thallium flux, CHO cells, duplicates, confirmation (AID 493007).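 For outcome: cells depolarized by a potassium plus thallium sulfate stimulus after compound.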 As to conditions: KCNQ1 cell line, FluxOR thallium flux fluorescence, at 10 µM; hits give high values, % of reference activator effect, buffer zero. Summed up: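 Material: KCNQ1-expressing CHO cell line; Incubation: FluxOR dye loading 90 min, compound exposure 20 min, room temperature; Detection: FluxOR Tl+ flux fluorescence, 10 s baseline plus 110 s recording; Read-out: percent activation between buffer and R-L3 responses; Control set: buffer-only wells as 0% and R-L3 activator as 100%; Replication: duplicate wells per compound.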
In the case of `O=C(c1ccco1)N1CCN(S(=O)(=O)c2ccc(F)cc2)CC1`, the outcome was inactive.

Turning to `O=C(O)c1c2c(nc3ccccc13)/C(=C/c1cccc([N+](=O)[O-])c1)CCC2`, the potentiation was 64% (active).

For `CC(C)(C)C1CCc2c(sc(NC(=O)C3CC=CCC3C(=O)O)c2C#N)C1` (stereo not given), the potentiation was 53% (active).

Consider `CC/C(=N\NC(=S)Nc1cccc(C)c1)c1ccccc1`, for which the potentiation is 104% (active).

On to `O=C(NC(=S)Nc1ccccc1N1CCOCC1)c1ccc(-c2ccccc2F)o1`, for which the potentiation was 51.5% (active).

Turning to `CCCCN(CCCC)c1ccc(C(=O)c2ccccc2C(=O)O)c(O)c1`, the potentiation is 51.5% (active).

For the compound `CC(/C=N/NC(=O)c1cc(-c2cccs2)[nH]n1)=C\c1ccccc1`, the potentiation was 116% (active).

As for `CCOC(=O)c1sc(NC(=S)NC(=O)c2ccco2)nc1C`, the potentiation was 37% (active).

Turning to `COc1cccc(OCC(=O)NNC(=O)C(=O)Nc2cccc(C)c2)c1`, the potentiation is 74.5% (active).

On to `CCCCOC(=O)c1cc(C)nc2ccc(Br)cc12`, for which the potentiation was 172% (active).

For the compound `Cc1ccc(-c2nc3ccccc3c(=O)n2O)cc1`, the potentiation was 19% (active).

`Cn1cc(-c2nnnn2-c2ccccc2)c(=O)c2ccccc21`: the outcome was inactive.

For the compound `Cc1sc2nc(C(C)C)nc(SCC(=O)NCc3ccco3)c2c1C`, the potentiation is 85.5% (active).

As to `C=CCn1c(SCC(N)=O)nc2scc(-c3ccc(C)o3)c2c1=O`, the potentiation is 79.5% (active).

Turning to `COc1cccc(NC(=O)NCC2CCN(Cc3ccc(F)cc3)CC2)c1`, the outcome was inactive.

Regarding `CCOC(=O)c1cnc(SCC(=O)Nc2nc(C)c(C)s2)nc1N`, the result was inactive.

As to `OCCN1CCN(c2ncnc3c2sc2nc(N4CCOCC4)c4c(c23)CCC4)CC1`, the potentiation was 19% (active).

With `CCOc1ccc2[nH]c(=O)c(CN(CCN3CCCC3)C(=S)Nc3ccccc3OCC)cc2c1`, the outcome was inactive.

Regarding `COC(=O)C1CCCN1C(=O)COc1ccc(Cl)cc1Br` (stereo not given), the result was inactive.

Consider `OCCN1CCN(CCCN2c3ccccc3Sc3ccc(Cl)cc32)CC1`, for which the result was inactive.

Take `COC(=O)c1c(NS(=O)(=O)Cc2ccccc2)sc2c1CCCC2`: the potentiation was 136% (active).

With `CC(NC(=S)NC(=O)c1ccccc1Br)c1ccccc1` (stereo not given), the potentiation is 84% (active).

On to `CC(=O)CSc1ncnc2sc3c(c12)CCC(C)C3` (stereo not given), for which the potentiation is 154% (active).

In the case of `O=C(NCC1CCCO1)c1ccc2c(c1)S(=O)(=O)c1ccccc1C2=O` (stereo not given), the result was inactive.

Turning to `O=C(NC(=S)Nc1nc2c(s1)CSc1ccccc1-2)c1ccccc1`, the potentiation was 68.5% (active).

`Cc1cc(C)cc(C(=O)OCC(=O)NCC(F)(F)F)c1`: the result was inactive.

In the case of `C=CCn1c(O)c(N=NC(=S)Nc2ccc(OC)c(Cl)c2)c2ccccc21`, the potentiation was 57% (active).

Consider `CC1CCN(S(=O)(=O)c2cccc(C(=O)N3CCN(c4ccc(F)cc4)CC3)c2)CC1`, for which the outcome was inactive.

Turning to `CC(=O)N(C)c1ccc(NC(=O)Cc2cccc3ccccc23)cc1`, the result was inactive.

As for `O=C(NNC(=S)NC(=O)c1ccco1)c1ccc(F)cc1`, the potentiation is 69% (active).

`COc1cc(C(=O)NC(=S)NC(C)C)cc(OC)c1OC`: the outcome was inactive.

Turning to `CCOc1ccc2nc(N3C(=O)/C(=C/c4ccccc4)NC3=S)sc2c1`, the potentiation was 367% (active).

Consider `C=CCCCN(Cc1ccccc1)S(=O)(=O)c1ccccc1Br`, for which the result was inactive.

On to `C/C(=N\NC(=O)c1cc2ccccc2cc1O)c1ccccn1`, for which the potentiation is 38.5% (active).

Regarding `O=C(c1ccccc1)N1CCCC(c2ccc(Cl)cc2)=N1`, the result was inactive.

Take `O=C(O)CCSc1ncnc2sc(-c3ccccc3)cc12`: the potentiation is 89.5% (active).

As to `CC(C)c1ccc(C(=O)NC2=NCCS2)cc1`, the result was inactive.

`Cc1cccc(C(=O)NC(=S)N(C)C2CCCCC2)c1`: the potentiation is 72.5% (active).

As for `COc1ccc(NC(=O)CC2C(=O)NCCN2C(=O)Nc2ccc(C(F)(F)F)cc2)cc1` (stereo not given), the outcome was inactive.

Consider `O=C(CSc1nc2ccccc2s1)c1cc2ccccc2o1`, for which the result was inactive.

The next experiment addresses Potassium voltage-gated channel subfamily KQT member 2 (Rattus norvegicus) (UniProt O88943). The experiment is described as follows: KCNQ2 thallium flux enhancement – KCNQ2-CHO-K1 cells, selectivity assay for KCNQ1 potentiator project (AID 493009;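 active = mean duplicate potentiation above the buffer control mean plus 5 SD of buffer wells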;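 note: assay conditions were tuned for KCNQ1 rather than KCNQ2 modulators; signal is max minus min fluorescence divided by baseline after thallium stimulus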). As to conditions: FluxOR thallium flux fluorescence, at 10 µM; hits give high values, scaled: buffer 0, activator control 100.
Consider `O=C(c1ccco1)N1CCN(S(=O)(=O)c2ccc(F)cc2)CC1`, for which the outcome was inactive.

Turning to `O=C(O)c1c2c(nc3ccccc13)/C(=C/c1cccc([N+](=O)[O-])c1)CCC2`, the potentiation is 199% (active).

Regarding `CC(C)(C)C1CCc2c(sc(NC(=O)C3CC=CCC3C(=O)O)c2C#N)C1` (stereo not given), the potentiation was 184% (active).

As for `CC/C(=N\NC(=S)Nc1cccc(C)c1)c1ccccc1`, the potentiation is 216% (active).

As for `O=C(NC(=S)Nc1ccccc1N1CCOCC1)c1ccc(-c2ccccc2F)o1`, the potentiation was 182% (active).

As to `CCCCN(CCCC)c1ccc(C(=O)c2ccccc2C(=O)O)c(O)c1`, the potentiation is 182% (active).

Turning to `CC(/C=N/NC(=O)c1cc(-c2cccs2)[nH]n1)=C\c1ccccc1`, the potentiation was 250% (active).

With `CCOC(=O)c1sc(NC(=S)NC(=O)c2ccco2)nc1C`, the potentiation was 157% (active).

With `COc1cccc(OCC(=O)NNC(=O)C(=O)Nc2cccc(C)c2)c1`, the potentiation is 224% (active).

As for `CCCCOC(=O)c1cc(C)nc2ccc(Br)cc12`, the potentiation is 320% (active).

`Cc1ccc(-c2nc3ccccc3c(=O)n2O)cc1`: the potentiation was 171% (active).

Take `Cn1cc(-c2nnnn2-c2ccccc2)c(=O)c2ccccc21`: the outcome was inactive.

Regarding `Cc1sc2nc(C(C)C)nc(SCC(=O)NCc3ccco3)c2c1C`, the potentiation was 280% (active).

`C=CCn1c(SCC(N)=O)nc2scc(-c3ccc(C)o3)c2c1=O`: the potentiation is 230% (active).

For `COc1cccc(NC(=O)NCC2CCN(Cc3ccc(F)cc3)CC2)c1`, the result was inactive.

With `CCOC(=O)c1cnc(SCC(=O)Nc2nc(C)c(C)s2)nc1N`, the outcome was inactive.

Turning to `OCCN1CCN(c2ncnc3c2sc2nc(N4CCOCC4)c4c(c23)CCC4)CC1`, the result was inactive.

On to `CCOc1ccc2[nH]c(=O)c(CN(CCN3CCCC3)C(=S)Nc3ccccc3OCC)cc2c1`, for which the potentiation was 164% (active).

As for `COC(=O)C1CCCN1C(=O)COc1ccc(Cl)cc1Br` (stereo not given), the potentiation is 158% (active).

On to `OCCN1CCN(CCCN2c3ccccc3Sc3ccc(Cl)cc32)CC1`, for which the outcome was inactive.

As to `COC(=O)c1c(NS(=O)(=O)Cc2ccccc2)sc2c1CCCC2`, the potentiation was 186% (active).

Turning to `CC(NC(=S)NC(=O)c1ccccc1Br)c1ccccc1` (stereo not given), the potentiation was 184% (active).

Regarding `CC(=O)CSc1ncnc2sc3c(c12)CCC(C)C3` (stereo not given), the potentiation is 406% (active).

In the case of `O=C(NCC1CCCO1)c1ccc2c(c1)S(=O)(=O)c1ccccc1C2=O` (stereo not given), the outcome was inactive.

As to `O=C(NC(=S)Nc1nc2c(s1)CSc1ccccc1-2)c1ccccc1`, the potentiation was 147% (active).

As for `Cc1cc(C)cc(C(=O)OCC(=O)NCC(F)(F)F)c1`, the outcome was inactive.

As to `C=CCn1c(O)c(N=NC(=S)Nc2ccc(OC)c(Cl)c2)c2ccccc21`, the potentiation was 215% (active).

In the case of `CC1CCN(S(=O)(=O)c2cccc(C(=O)N3CCN(c4ccc(F)cc4)CC3)c2)CC1`, the result was inactive.

For `CC(=O)N(C)c1ccc(NC(=O)Cc2cccc3ccccc23)cc1`, the outcome was inactive.

Consider `O=C(NNC(=S)NC(=O)c1ccco1)c1ccc(F)cc1`, for which the potentiation was 232% (active).

As to `COc1cc(C(=O)NC(=S)NC(C)C)cc(OC)c1OC`, the outcome was inactive.

As to `CCOc1ccc2nc(N3C(=O)/C(=C/c4ccccc4)NC3=S)sc2c1`, the potentiation was 700% (active).

For `C=CCCCN(Cc1ccccc1)S(=O)(=O)c1ccccc1Br`, the outcome was inactive.

Take `C/C(=N\NC(=O)c1cc2ccccc2cc1O)c1ccccn1`: the potentiation was 169% (active).

For `O=C(c1ccccc1)N1CCCC(c2ccc(Cl)cc2)=N1`, the outcome was inactive.

Consider `O=C(O)CCSc1ncnc2sc(-c3ccccc3)cc12`, for which the potentiation is 220% (active).

On to `CC(C)c1ccc(C(=O)NC2=NCCS2)cc1`, for which the result was inactive.

As for `Cc1cccc(C(=O)NC(=S)N(C)C2CCCCC2)c1`, the potentiation is 326% (active).

For `COc1ccc(NC(=O)CC2C(=O)NCCN2C(=O)Nc2ccc(C(F)(F)F)cc2)cc1` (stereo not given), the outcome was inactive.

With `O=C(CSc1nc2ccccc2s1)c1cc2ccccc2o1`, the result was inactive.
